Measurements pooled from the literature.
Compare with care: the assays were run in different laboratories.
Target: Calcium/calmodulin-dependent protein kinase type II subunit gamma (CAMK2G, Homo sapiens, UniProt Q13555)

| SMILES | assay | setting | endpoint | value |
| --- | --- | --- | --- | --- |
| CC(C)S(=O)(=O)c1ccc2nccc(Nc3ccc4sc(C5CCCC5)nc4c3)c2c1 | enzyme activity, inhibitor | 1 µM | activity vs control | 104% |
| CCCCC(=O)Nc1ccc(-c2ccc3ncn(CCC)c(=O)c3c2)cn1 | binding, competition with immobilised ligand | 0.5 µM | remaining binding | 100% |
| CO[C@@H]1[C@H](N(C)C(=O)c2ccccc2)C[C@H]2O[C@]1(C)n1c3ccccc3c3c4c(c5c6ccccc6n2c5c31)C(=O)NC4 | enzyme activity, inhibitor | 1 µM | inhibition | 90% |
| C1=C/COCc2cc(ccc2OCCN2CCCC2)Nc2nccc(n2)-c2cccc(c2)COC/1 | binding | 0.1 µM | remaining binding | 89% |
| C[C@H]1CC[C@H](n2c3cnccc3c3cnc(Nc4ccc5c(n4)CCN(C(=O)CO)C5)nc32)CC1 | binding | 1 µM | remaining binding | 40% |
| CC#CC(=O)N1CCC[C@H]1c1nc(-c2ccc(C(=O)Nc3ccccn3)cc2)c2c(N)nccn12 | enzyme activity, inhibitor | 1 µM | inhibition | 0% |
| Cc1cc(O)c(-c2ccc([C@@H](C)CN(C)C)cc2)c2c1[nH]c(=O)c1sccc12 | cell-free assay, inhibitor | 0.1 µM, lysate | inhibition | -11.1% |
| CN1CCN(C(=O)c2ccc(NC(=O)Nc3ccc(N(C)c4ccnc(Nc5ccc(CS(C)(=O)=O)cc5)n4)cc3)cc2)CC1 | binding | 1 µM | remaining binding | 100% |
